# Results of several laboratories.
# Protocols differ between the studies behind these lines.
SMILES,cell line,test,conditions,quantity,value
O=C1Nc2ccccc2C1=NNc1nnc2n1N=C(c1ccccc1)CS2,DU-145,"cell growth or viability, SRB",10 µM,inhibition,16%
COc1cc(Nc2nccc(-c3cnn4nc(OC)ccc34)n2)cc(C(F)(F)F)c1,LOU-NH91,"cell growth or viability, ATP luminescence",,IC50,0.19 µM
CCc1cccc(CN2CCc3cc(O)c(OC)cc3C2)c1,DU-145,"cell growth or viability, WST-1",96 h,GI50,> 100 µM
CC(C)C[C@H](NC(=O)[C@H](Cc1ccccc1)NC(=O)c1cnccn1)B(O)O,LN-229,"cell growth or viability, ATP luminescence",,IC50,0.0079 µM
COc1cc2c(cc1O)CCN(Cc1cccc([N+](=O)[O-])c1)C2,DU-145,"cell growth or viability, WST-1",96 h,GI50,> 100 µM
Cn1cc(C(c2ccc(C(=O)O)cc2)c2cn(C)c3ccccc23)c2ccccc21,LNCaP,"cell growth or viability, MTT","100 µM, 48 h",inhibition,95%
COc1ccc(-c2ccc(-c3ccc(C(=N)N)nc3)s2)cc1Cl,SF-295,"cell growth or viability, SRB",,GI50,1.8 µM
C[C@@H](NC(=O)[C@H](CCCCNC(=O)C(F)(F)F)NS(C)(=O)=O)C(=O)N[C@@H](CCCNC(=N)N)C(N)=O,Jurkat,"cell growth or viability, MTT",72 h,EC50,21.2 to 28.1 µM
COc1ccc2c(N(C)c3ccc(/C(C)=N/OCCN)cc3)c3c(Cl)coc3nc2c1,LNCaP,cell migration,"1 µM, 24 h",inhibition,70%
COc1cc2c(cc1OS(N)(=O)=O)CCN(Cc1cccc(C)c1)C2,DU-145,"cell growth or viability, WST-1",96 h,GI50,41.7 µM
O=C(O)/C=C/c1cccc(C(c2c[nH]c3ccccc23)c2c[nH]c3ccccc23)c1,DU-145,"cell growth or viability, MTT","100 µM, 48 h",inhibition,28%
COc1cc2c(cc1O)CCN(Cc1cccc(O)c1)C2,DU-145,"cell growth or viability, WST-1",96 h,GI50,> 100 µM
CC(C)n1cc(C(c2ccc(/C=C/C(=O)O)s2)c2cn(C(C)C)c3ccccc23)c2ccccc21,DU-145,"cell growth or viability, MTT","100 µM, 48 h",inhibition,94%
COc1ccc(CN2CCc3cc(OS(N)(=O)=O)c(OC)cc3C2)cc1OC,DU-145,"cell growth or viability, WST-1",96 h,GI50,8.54 µM
O=C(O)c1ccc(C(c2c[nH]c3ccccc23)c2c[nH]c3ccccc23)cc1,LNCaP,"cell growth or viability, MTT","100 µM, 48 h",inhibition,100%
COc1cccc(Oc2ccccc2NC(=O)CNC(=O)c2cccc3ccccc23)c1,SF-295,"cell growth or viability, SRB",48 h,GI50,0.112 µM
